The target in data set [1] is Adrenergic receptor beta (Rattus norvegicus) (UniProt P18090+P10608+P26255). Description: Beta agonist activity against heart rate in rats. Type of data set: functional, tissue-based. In outline: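 Rats anesthetized with pentobarbitone sodium (75 mg/kg ip) and reserpinized 20-24 h earlier (5 mg/kg ip). Single iv doses into tail vein, up to 20 animals. Blood pressure and heart rate recorded; ED30 = dose giving 30 beats/min heart-rate rise, with 95% confidence limits from log dose-response linear regression.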

For data set [2], the target named is Beta-2 adrenergic receptor (Rattus norvegicus) (UniProt P10608). Kind of data set: Inhibition of isoprenaline induced […] response in anaesthetised rats.
Data set [3] in a line: Acid dissociation constant was determined. The class given is ADME.
The target in data set [4] is Beta-1 adrenergic receptor (Rattus norvegicus) (UniProt P18090). Kind of data set: Inhibition of isoprenaline induced tachycardia in anaesthetised rats. The class given is functional. In outline:
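Pentobarbitone-anesthetized rats (75 mg/kg ip), bilaterally vagotomized, tracheal cannula. Isoprenaline given via right femoral vein; carotid blood pressure and tachograph heart rate recorded. Test compound injected 5 min after isoprenaline, cumulative doses up to 2 mg/kg. ED50 (50% reduction of control isoprenaline response) with 95% confidence limits by linear regression of log dose-response.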

In data set [5] the target is Beta-2 adrenergic receptor (Rattus norvegicus) (UniProt P10608). Kind of data set: Beta-2 adrenergic receptor antagonism in rats anesthetized with pentobarbitone sodium (75 mg/kg ip).

Results on 26 compounds are retold here after ChEMBL document CHEMBL1122761, “Beta 1-selective adrenoceptor antagonists. 3. 4-Azolyl-linked phenoxypropanolamines” (J Med Chem, 1984).

Beta-1 adrenergic receptor (Rattus norvegicus), sequence (P18090 whole entry, looked up): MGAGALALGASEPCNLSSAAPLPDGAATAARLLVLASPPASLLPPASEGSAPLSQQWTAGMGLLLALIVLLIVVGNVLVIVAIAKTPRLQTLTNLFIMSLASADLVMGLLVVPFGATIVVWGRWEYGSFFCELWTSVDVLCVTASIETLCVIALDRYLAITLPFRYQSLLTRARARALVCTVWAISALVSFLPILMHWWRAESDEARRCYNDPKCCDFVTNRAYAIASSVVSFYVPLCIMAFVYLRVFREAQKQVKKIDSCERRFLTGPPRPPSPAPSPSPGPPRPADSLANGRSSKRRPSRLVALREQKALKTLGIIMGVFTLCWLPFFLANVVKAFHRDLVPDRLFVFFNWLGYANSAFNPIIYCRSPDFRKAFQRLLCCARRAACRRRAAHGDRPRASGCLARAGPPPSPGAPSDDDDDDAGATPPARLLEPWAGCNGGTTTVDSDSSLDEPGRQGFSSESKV
Beta-2 adrenergic receptor (Rattus norvegicus), sequence (P10608 whole entry, looked up): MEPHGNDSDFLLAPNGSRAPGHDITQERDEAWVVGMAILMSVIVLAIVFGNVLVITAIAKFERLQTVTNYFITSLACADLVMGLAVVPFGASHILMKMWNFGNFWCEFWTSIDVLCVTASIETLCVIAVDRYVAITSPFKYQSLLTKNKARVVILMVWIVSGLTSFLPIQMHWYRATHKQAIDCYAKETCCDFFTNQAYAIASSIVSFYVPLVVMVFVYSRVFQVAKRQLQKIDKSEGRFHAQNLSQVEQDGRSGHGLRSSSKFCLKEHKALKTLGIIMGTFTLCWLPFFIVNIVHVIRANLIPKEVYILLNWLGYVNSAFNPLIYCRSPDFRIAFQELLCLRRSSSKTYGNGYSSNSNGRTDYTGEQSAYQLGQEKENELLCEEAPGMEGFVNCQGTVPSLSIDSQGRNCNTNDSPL

As to `CC(C)NCC(O)COc1ccc(OCn2nccn2)cc1` (centres undefined), the ED30 in data set [1] stood at 0.019 mg/kg. In addition, the ED50 in data set [2] was > 2 mg/kg; in data set [4] it was 0.011 mg/kg. Moreover, in data set [3], the pKa is < 1.
In the case of `CC(C)NCC(O)COc1ccc(OCCn2nc3c(n2)CCCC3)cc1` (centres undefined), the ED30 in data set [1] was > 1 mg/kg. Besides, the ED50 was > 2 mg/kg in data set [5] and 0.057 mg/kg in data set [4].
In the case of `CC(C)NCC(O)COc1ccc(CCn2cccn2)cc1` (centres undefined), the ED30 in data set [1] is > 1 mg/kg. The values for the ED50 in data set [5] and in data set [4] were > 2 mg/kg and 0.209 mg/kg, respectively. Moreover, the pKa in data set [3] came out at 2.
Taken in the same sequence, the figures for `CC(C)NCC(O)COc1ccc(Cn2ccnc2)cc1` (centres undefined) were > 1 mg/kg, > 1 mg/kg, 0.62 mg/kg and 7.2.
For `CC(C)NCC(O)COc1ccc(CCCn2cccn2)cc1` (centres undefined), the ED30 in data set [1] is > 1 mg/kg. Also, the values for the ED50 in data set [5] and in data set [4] were > 2 mg/kg and 0.783 mg/kg, respectively.
The compound `CC(C)NCC(O)COc1ccc(OCCn2nccn2)cc1` (centres undefined) gave an ED30 in data set [1] of 0.014 mg/kg. The ED50 was > 2 mg/kg in data set [5] and 0.014 mg/kg in data set [4]. Moreover, the pKa in data set [3] is < 1.
As for `CC(C)NCC(O)COc1ccc(OCCn2cnc3ccccc32)cc1` (centres undefined), the ED30 in data set [1] is > 1 mg/kg. Further, the ED50 in data set [5] was > 2 mg/kg; in data set [4], 0.687 mg/kg.
The like results for `CC(C)NCC(O)COc1ccc(SCn2cccn2)cc1` (centres undefined) were, in that order, > 1 mg/kg, > 2 mg/kg and 0.327 mg/kg.
The like results for `CC(C)NCC(O)COc1ccc(OCCn2cc(-c3ccccc3)cn2)cc1` (centres undefined) were, in that order, > 1 mg/kg, > 2 mg/kg and 0.16 mg/kg.
In the case of `CC(C)NCC(O)COc1ccc(OCn2cccn2)cc1` (centres undefined), in data set [1], the ED30 was > 1 mg/kg. Also, the ED50 in data set [2] is > 2 mg/kg; in data set [4] it was 0.028 mg/kg. The pKa in data set [3] amounted to 2.
Consider `CC(C)NCC(O)COc1ccc(OCCCn2cncn2)cc1` (centres undefined), for which, in data set [1], the ED30 was > 1 mg/kg. In addition, the median effective dose (ED50) was > 2 mg/kg in data set [5] and 0.68 mg/kg in data set [4].
Consider `CC(C)NCC(O)COc1ccc(OCn2ccnn2)cc1` (centres undefined), for which the ED30 in data set [1] amounted to 0.05 mg/kg. Also, the ED50 in data set [2] was > 2 mg/kg; in data set [4], 0.04 mg/kg. This compound also gave a pKa in data set [3] of 1.25.
As for `CC(C)NCC(O)COc1ccc(Cn2cccn2)cc1` (centres undefined), in data set [1], the ED30 is > 1 mg/kg. Moreover, the ED50 in data set [5] was > 2 mg/kg; in data set [4] it was 0.598 mg/kg.
Take `CC(C)NCC(O)COc1ccc(OCCn2ncc3ccccc32)cc1` (centres undefined): the ED30 in data set [1] is > 1 mg/kg. Also, the ED50 in data set [5] was > 2 mg/kg; in data set [4] it was 0.263 mg/kg.
Turning to `CC(C)NCC(O)COc1ccc(SCCn2cccn2)cc1` (centres undefined), in data set [1], the ED30 was > 1 mg/kg. Besides, the ED50 is > 2 mg/kg in data set [5] and 0.128 mg/kg in data set [4].
Taken in the same sequence, the figures for `CC(C)NCC(O)COc1ccc(OCCn2nnc3ccccc32)cc1` (centres undefined) were > 1 mg/kg, > 2 mg/kg and 1.27 mg/kg.
For the compound `CC(C)NCC(O)COc1ccc(OCCn2ccnc2)cc1` (centres undefined), the ED30 in data set [1] was > 1 mg/kg. Also, the ED50 in data set [5] is > 2 mg/kg; in data set [4], 0.97 mg/kg.
For the compound `CC(C)NCC(O)COc1ccc(CCn2cncn2)cc1` (centres undefined), the ED30 in data set [1] was > 1 mg/kg. The figures for the ED50 in data set [5] and in data set [4] were > 2 mg/kg and 0.233 mg/kg, respectively. The pKa in data set [3] is 3.2.
In data set [1], `CC(C)NCC(O)COc1ccc(OCn2cc(Cl)cn2)cc1` (centres undefined) displayed an ED30 of 0.007 mg/kg. Besides, the values for the ED50 in data set [2] and in data set [4] were 2.43 mg/kg and 0.004 mg/kg, respectively. In addition, the pKa in data set [3] was < 0.6.
Take `CC(C)NCC(O)COc1ccc(OCCn2cc(Cl)cn2)cc1` (centres undefined): in data set [1], the ED30 turned out to be 0.194 mg/kg. For the same compound, the ED50 is 0.523 mg/kg in data set [5] and 0.024 mg/kg in data set [4]. Moreover, the pKa in data set [3] was < 0.6.
On to `CC(C)NCC(O)COc1ccc(CCn2ccnc2)cc1` (centres undefined), for which the ED30 in data set [1] was > 1 mg/kg. The figures for the ED50 in data set [5] and in data set [4] were > 1 mg/kg and 0.186 mg/kg, respectively.
For the compound `CC(C)NCC(O)COc1ccc(OCCn2cncn2)cc1` (centres undefined), in data set [1], the ED30 is > 1 mg/kg. In addition, the figures for the ED50 in data set [5] and in data set [4] were > 2 mg/kg and 0.17 mg/kg, respectively. In data set [3], the pKa was 3.2.
Turning to `CC(C)(C)NCC(O)COc1ccc(OCCn2cccn2)cc1` (centres undefined), the ED30 in data set [1] turned out to be 0.154 mg/kg. Also, the ED50 was 1.04 mg/kg in data set [5] and 0.067 mg/kg in data set [4].
The like results for `CC(C)NCC(O)COc1ccc(OCCCn2cccn2)cc1` (centres undefined) were, in that order, > 1 mg/kg, > 2 mg/kg and 0.334 mg/kg.
In the case of `CC(C)NCC(O)COc1ccc(OCCn2cccn2)cc1` (centres undefined), the ED30 in data set [1] is > 1 mg/kg. Besides, the ED50 in data set [5] is > 2 mg/kg; in data set [4], 0.05 mg/kg. The pKa in data set [3] is 2.
As to `CC(C)NCC(O)COc1ccc(OCCn2nc3ccccc3n2)cc1` (centres undefined), in data set [1], the ED30 was > 1 mg/kg. In addition, the ED50 in data set [5] turned out to be 0.988 mg/kg; in data set [4], 0.05 mg/kg.
